The results in this text go back to ChEMBL document CHEMBL1155284, “Synthesis and antibacterial activity of some new thiadiaza/triazaphospholes, thiadiaza/triaza/tetrazaphosphinines and thiadiaza/tetrazaphosphepines containing 1,2,4-triazinone moiety” (Eur J Med Chem, 2009).

By MIC is commonly meant the least concentration at which growth counts as inhibited. The low end stands for greater potency, the high end for weaker potency. Usually LC50 stands for the concentration that kills 50% of the test population. A higher LC50 goes with a less lethal substance.

The test system of series [1] is Pseudomonas aeruginosa. Description: Antimicrobial activity against Pseudomonas aeruginosa ATCC 27853 after 24 hrs by tube dilution technique. The format is functional. Conditions: ATCC 27853, 24 h. An outline of the steps: (§1)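 Tube dilution in nutrient broth at 3.12, 6.25, 12.5, 25 and 50 µg/mL. Each tube received 100 µL of standardized bacterial suspension (10^7 cell/mL). Tubes were incubated at 37 °C for 24 h. MIC was the lowest concentration that maintained or reduced inoculum viability.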

Series [2] concerns Staphylococcus aureus. Description: Antimicrobial activity against Staphylococcus aureus MTCCB 737 at 100 ug/mL after 16 to 20 hrs by disk diffusion method. The format is functional. The settings on record: read-out: DIZ. The method, boiled down:
(§2)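 Nutrient agar disc diffusion with compounds at 100 µg/mL and DMSO as blank. Plates were incubated 16–20 h at 37 °C, then inhibition zone diameter was measured. Zones of 12 mm or less were scored resistant, 13–17 mm moderate, and 18 mm or more maximum inhibition.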
(In general: A growth-free zone around the sample is the usual read-out of agar diffusion tests.)

Series [3] has as its system Staphylococcus epidermidis. Description: Antimicrobial activity against Staphylococcus epidermidis MTCCB 1824 after 24 hrs by tube dilution technique. The settings on record: MTCCB 1824, 24 h. The format is functional. An outline of the steps:
as §1

The test system of series [4] is Escherichia coli. Description: Antimicrobial activity against Escherichia coli MTCCB 1652 at 100 ug/mL after 16 to 20 hrs by disk diffusion method. The format is functional. Conditions: read-out: DIZ. An outline of the steps:
as §2

Series [5] relates to Staphylococcus aureus. Description: Antimicrobial activity against Staphylococcus aureus MTCCB 737 after 24 hrs by tube dilution technique. The format is functional. The settings on record: MTCCB 737, 24 h. The method, boiled down: as §1
In series [6] the test system is Staphylococcus epidermidis. Description: Antimicrobial activity against Staphylococcus epidermidis MTCCB 1824 at 100 ug/mL after 16 to 20 hrs by disk diffusion method. The settings on record: read-out: DIZ. Type of series: functional. The method, boiled down: as §2
Series [7] relates to Pseudomonas aeruginosa. Description: Antimicrobial activity against Pseudomonas aeruginosa ATCC 27853 at 100 ug/mL after 16 to 20 hrs by disk diffusion method. Type of series: functional. Conditions: read-out: DIZ. The method, boiled down:
as §2

Series [8] has as its system Escherichia coli. The series is described as follows: Antimicrobial activity against Escherichia coli MTCCB 1652 after 24 hrs by tube dilution technique. The format is functional. The settings on record: MTCCB 1652, 24 h. The method, boiled down: as §1
The subject of another series is Artemia salina. The series is described as follows: (§3) Toxicity against Artemia salina larvae after 24 hrs. The settings on record: in vivo, 24 h. The format is organism-based. The method, boiled down: (§4)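 Brine shrimp lethality test. Artemia salina eggs were hatched 48 h at 37 °C in filtered sea salt solution (38 g/L) with constant oxygen to give nauplii. Stock was 10 mg compound in 2 mL DMSO, diluted to 80, 40, 20, 10 and 5 µg/mL in triplicate vials, about 10 nauplii each, with a DMSO control. LC50 is the mean of three values.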

Series [9] can be described thus: as §3. The format is organism-based. Conditions: in vivo. An outline of the steps:
as §4

Series [10] has as its system Pseudomonas aeruginosa. Description: Antimicrobial activity against Pseudomonas aeruginosa ATCC 27853.
The test system of series [11] is Staphylococcus aureus. Description: Antimicrobial activity against Staphylococcus aureus MTCCB 737 at 30 ug/mL after 16 to 20 hrs by disk diffusion method. The format is functional. The settings on record: read-out: DIZ. The method, boiled down: (§5)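 Nutrient agar disc diffusion with the reference drug tetracycline at 30 µg/mL and DMSO as blank. Plates were incubated 16–20 h at 37 °C, then inhibition zone diameter was measured. Zones of 12 mm or less were scored resistant, 13–17 mm moderate, and 18 mm or more maximum inhibition.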

In series [12] the test system is Pseudomonas aeruginosa. Description: Antimicrobial activity against Pseudomonas aeruginosa ATCC 27853 at 30 ug/mL after 16 to 20 hrs by disk diffusion method. Conditions: read-out: DIZ. The format is functional. The method, boiled down: as §5
The subject of series [13] is Staphylococcus epidermidis. Description: Antimicrobial activity against Staphylococcus epidermidis MTCCB 1824 at 30 ug/mL after 16 to 20 hrs by disk diffusion method. The format is functional. Conditions: read-out: DIZ. An outline of the steps: as §5
In series [14] the test system is Escherichia coli. The series is described as follows: Antimicrobial activity against Escherichia coli MTCCB 1652 at 30 ug/mL after 16 to 20 hrs by disk diffusion method. The format is functional. The settings on record: read-out: DIZ. An outline of the steps: as §5

≈ marks a conversion by molar mass, not a printed value.

Regarding `Cc1nnc(N)n(N)c1=O`, the MIC against Pseudomonas aeruginosa [1] came to 50 µg/mL (≈ 354 µM); in series [3], 25 µg/mL (≈ 177 µM); against Staphylococcus aureus [5] it was 25 µg/mL (≈ 177 µM); against Escherichia coli [8], 50 µg/mL (≈ 354 µM). Further, the zone of inhibition at 100 µg/mL was found to be 16 mm in the series on Staphylococcus aureus [2], 14 mm in the series on Escherichia coli [4], 15 mm in [6] and 13 mm in the series with Pseudomonas aeruginosa [7].

Regarding `Cc1nnc(NN)n(N)c1=O`, the MIC against Pseudomonas aeruginosa [1] was 50 µg/mL (≈ 320 µM); in series [3], 50 µg/mL (≈ 320 µM); with Staphylococcus aureus [5], 50 µg/mL (≈ 320 µM); against Escherichia coli [8], 25 µg/mL (≈ 160 µM). Moreover, the zone of inhibition at 100 µg/mL in the series with Staphylococcus aureus [2] worked out at 17 mm; with Escherichia coli [4], 15 mm; in series [6], 15 mm; with Pseudomonas aeruginosa [7], 15 mm.

Take BLEOMYCIN: the LC50 with Artemia salina was 0.41 µg/mL.

Regarding `Cc1nnc2n(c1=O)N=C(c1ccccc1)CP(c1ccccc1)(c1ccccc1)(c1ccccc1)S2`, the MIC against Pseudomonas aeruginosa [1] was determined as 50 µg/mL (≈ 96 µM); in series [3], 12.5 µg/mL (≈ 24 µM); against Staphylococcus aureus [5] it was 25 µg/mL (≈ 48 µM); against Escherichia coli [8], 50 µg/mL (≈ 96 µM). Also, the zone of inhibition at 100 µg/mL with Staphylococcus aureus [2] was 21 mm; with Escherichia coli [4], 16 mm; in series [6] it was 19 mm; with Pseudomonas aeruginosa [7], 19 mm.

Consider `Cc1nnc(S)n(N)c1=O`, for which the MIC in the series on Pseudomonas aeruginosa [1] was found to be 25 µg/mL (≈ 158 µM); in [3], 50 µg/mL (≈ 316 µM); against Staphylococcus aureus [5], 50 µg/mL (≈ 316 µM); against Escherichia coli [8] it was 50 µg/mL (≈ 316 µM). The zone of inhibition at 100 µg/mL with Staphylococcus aureus [2] worked out at 13 mm; in the series with Escherichia coli [4], 14 mm; in series [6], 14 mm; in the series on Pseudomonas aeruginosa [7] it was 15 mm.

Regarding `Cc1nnc2n(c1=O)NP(=O)(c1ccccc1)S2` (stereo not drawn), the MIC turned out to be 12.5 µg/mL (≈ 44.6 µM) in the series on Pseudomonas aeruginosa [1], 25 µg/mL (≈ 89.2 µM) in series [3], 25 µg/mL (≈ 89.2 µM) against Staphylococcus aureus [5] and 12.5 µg/mL (≈ 44.6 µM) in the series with Escherichia coli [8]. For the same molecule, the zone of inhibition at 100 µg/mL with Staphylococcus aureus [2] is 20 mm; with Escherichia coli [4], 21 mm; in series [6] it was 17 mm; in the series with Pseudomonas aeruginosa [7], 23 mm. This molecule also had an LC50 at 24 h in [9] of 7.85 µg/mL (≈ 28 µM).

Turning to `CC1=Nn2c(nnc(C)c2=O)SP1(c1ccccc1)(c1ccccc1)c1ccccc1`, the MIC against Pseudomonas aeruginosa [1] was 12.5 µg/mL (≈ 28.1 µM); in [3], 25 µg/mL (≈ 56.2 µM); in the series with Staphylococcus aureus [5] it was 25 µg/mL (≈ 56.2 µM); against Escherichia coli [8], 12.5 µg/mL (≈ 28.1 µM). In addition, the zone of inhibition at 100 µg/mL was found to be 20 mm with Staphylococcus aureus [2], 19 mm in the series with Escherichia coli [4], 19 mm in [6] and 22 mm with Pseudomonas aeruginosa [7].

`CN(C)[C@@H]1C(O)=C(C(N)=O)C(=O)[C@@]2(O)C(O)=C3C(=O)c4c(O)cccc4[C@@](C)(O)[C@H]3C[C@@H]12` [TETRACYCLINE]: the MIC (with Pseudomonas aeruginosa [1]; in series [3]; against Staphylococcus aureus [5]; in the series on Escherichia coli [8]) was 6.25 µg/mL (≈ 14.1 µM) each time. For the same molecule, the diameter of the inhibition zone (DIZ) in the series on Pseudomonas aeruginosa [10] came out at 29 mm. The zone of inhibition at 30 µg/mL in the series on Staphylococcus aureus [11] turned out to be 30 mm; in the series on Pseudomonas aeruginosa [12], 29 mm; in series [13], 25 mm; in the series on Escherichia coli [14], 28 mm.

On to `CCOP1(=O)Sc2nnc(C)c(=O)n2NC1c1ccc(Cl)cc1` (stereo not drawn), for which the MIC was 25 µg/mL (≈ 67.1 µM) with Pseudomonas aeruginosa [1], 6.25 µg/mL (≈ 16.8 µM) in [3], 6.25 µg/mL (≈ 16.8 µM) against Staphylococcus aureus [5] and 50 µg/mL (≈ 134 µM) in the series with Escherichia coli [8]. Further, the zone of inhibition at 100 µg/mL came out at 27 mm in the series on Staphylococcus aureus [2], 15 mm in the series on Escherichia coli [4], 23 mm in series [6] and 20 mm in the series with Pseudomonas aeruginosa [7]. The molecule also displayed an LC50 at 24 h in [9] of 13.8 µg/mL (≈ 37.1 µM).
